For this assay, the system named is UPEC UTI89 capsule, orcinol assay OD572. Put plainly: inhibitors of UPEC UTI89 surface capsule formation, confirmation, orthogonal assay for bacterial capsule biogenesis inhibitors, orcinol colorimetric, OD572, set 2 (AID 624060). The settings on record: at 100 µM; stronger effect = lower value. The procedure, abridged: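 Test system – UPEC UTI89 plus ΔkpsM mutant · Doses – one dose, 100 µM · Schedule – hydrolysis 1 h, 80 °C · Signal – orcinol color, OD 572 nm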

`CCOc1ccc(-c2cc(NC(=O)c3c(F)cccc3F)c(C(=O)O)s2)cc1`: the capsule formation is 21%.

These data come from PubChem BioAssay AID624060 (Southern Research Specialized Biocontainment Screening …, 2012).
